In the library only some 3.4% were active in any assay of this set; here they are far more common.
APOBEC3A inh = inhibitors of human APOBEC3A DNA deaminase; P31941; recombinant A3A, FAM/TAMRA ssDNA deamination fluorescence; inhibition, % at 20 µM; 0.41% of 330,000 active;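 active = at least 40% inhibition at 20 µM here, with at most 30% in a related deaminase screen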;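 also: plate controls were A3A with DMSO for no effect and wells lacking A3A enzyme for full effect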
Target sequence (P31941 whole entry, looked up): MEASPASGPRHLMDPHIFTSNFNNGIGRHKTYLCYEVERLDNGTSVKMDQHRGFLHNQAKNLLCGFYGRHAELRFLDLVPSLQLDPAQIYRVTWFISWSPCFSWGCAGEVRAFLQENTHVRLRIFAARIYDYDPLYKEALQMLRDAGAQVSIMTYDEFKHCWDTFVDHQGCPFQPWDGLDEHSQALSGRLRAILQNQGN
UCH37 inh = inhibitors of human deubiquitinating enzyme UCH37. Q9Y5K5. purified proteasome/UCH37, Ub-AMC cleavage fluorescence. inhibition, % (concentration not given with the values). 0.33% of 330,000 active;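 active = mean inhibition over replicate wells above about 20%, limit read from the data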;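 also: 0% = compound-free wells with enzyme and 100% = wells lacking proteasome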
Target sequence (Q9Y5K5 whole entry, looked up): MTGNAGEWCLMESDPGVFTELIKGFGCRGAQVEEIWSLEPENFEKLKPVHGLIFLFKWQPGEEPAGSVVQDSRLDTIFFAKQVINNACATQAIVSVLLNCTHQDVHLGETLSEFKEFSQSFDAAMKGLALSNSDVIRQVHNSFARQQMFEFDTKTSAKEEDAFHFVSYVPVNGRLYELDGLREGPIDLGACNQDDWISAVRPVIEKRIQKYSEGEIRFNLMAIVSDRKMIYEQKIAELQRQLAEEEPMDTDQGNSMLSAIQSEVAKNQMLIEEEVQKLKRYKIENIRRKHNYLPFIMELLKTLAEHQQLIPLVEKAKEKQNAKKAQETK
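Material: human UCH37 enzyme supplied as purified proteasome complex. Measure: % inhibition of Ub-AMC cleavage fluorescence. Medium: pH 7.4 Tris-HCl (50 mM) with ovalbumin, ATP-MgCl2, DTT. Times: 30 min preincubation with enzyme, 25 min cleavage at room temperature. Detection: AMC fluorescence intensity at 355/460 nm.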
APOBEC3G inh = APOBEC3G (human) deaminase inhibition; 0.28% of 330,000 active; inhibition, % at 20 µM; recombinant A3G, ssDNA deamination FAM/TAMRA fluorescence; AID 493012;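 active = inhibition of at least 40% at 20 µM, with no more than 30% in the related APOBEC3A deaminase screen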;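 also: plate controls were DMSO wells with A3G for no effect and wells lacking A3G enzyme for full effect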
AHR activator = human AHR activation | activation, % at 5 µM | 2.5% of 320,000 active | P35869 | AHR-responsive luciferase reporter cells, luminescence | AID 2796; in the data active = activation above about 47%;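 also: 0% = vehicle wells and 100% = reference agonist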
PolyA inhibitor = blocks polyadenylation in yeast reporter cells | activity score, % at 12 µM | S. cerevisiae SKY197-pL101 polyadenylation reporter, beta-gal luminescence; efflux-impaired pdr1/pdr3 knockout yeast; score 100 = 6 SD above DMSO | 0.02% of 300,000 active;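 active = lowest replicate activity score at least 50, where 100 means six control SD above control mean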;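 also: yeast exposed to compound for 9 h at 30 °C; higher score means more reporter readthrough which indicates perturbed polyadenylation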
Arr AP2 block = inhibitors of human beta-arrestin and AP2 interaction; 0.31% of 340,000 active; inhibition, % at 10 µM; FITC-arrestin peptide / GST-AP2 beads, flow cytometry; AP2 beta2 appendage carries R879A mutation; AID 504490;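 active = inhibition above a set limit, near 3 SD of compounds lacking own fluorescence, cut at about 54% in these data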;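 also: plate controls were DMSO wells for no effect and 5 µM unlabelled arrestin peptide for full effect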
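System: GST-AP2 R879A glutathione beads. Medium: PBS with 0.05% Tween 20 and 0.1% BSA. Also added: FITC-arrestin peptide, 50 nM. Incubation: 12 min plus 1 h, RT. Measured by: high-throughput flow cytometry of beads, ex 488, em 535 nm. Evaluation: percent drop in bead-associated FITC signal.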
* = called active by the depositor; . = not tested or not shown.

SMILES | APOBEC3A inh | UCH37 inh | APOBEC3G inh | AHR activator | PolyA inhibitor | Arr AP2 block
O=C(COC(=O)/C=C/c1cccs1)NC(=O)Cc1ccccc1 | -3.4 | 2.1 | -6.9 | -1.0 | 2.3 | 38.8
CCOC(=O)C(=O)NN=Cc1cccc(Br)c1 | . | -0.4 | . | . | . | .
COc1ccc(NC(=O)c2nc[nH]c2C(=O)N[C@@H](C)c2ccccc2)cc1 | 0.8 | -0.1 | -5.3 | 47.8* | 8.1 | 1.4
Cc1ccccc1NC(=O)Nc1ccccn1 | 0.0 | 5.6 | -2.0 | 26.3 | -6.6 | -1.6
CC(C)NC(=S)NN=Cc1cc(Br)ccc1O | . | -20.8 | . | . | . | .
Cn1cc(C(=O)C(=O)N2CCCc3ccccc32)c2ccccc21 | 0.6 | 6.2 | -4.9 | 67.8* | 3.7 | -6.1
COc1ccc2ccccc2c1C=NNC(=O)c1cc(C)[nH]n1 | . | 4.4 | . | . | . | .
O=C1C=C(c2ccccc2)OC(=O)C1C(=O)c1ccccc1 (configuration not stated) | 7.4 | 8.9 | -3.6 | 2.4 | 120.9* | -3.8
CC(CC(=O)N1CCN(C=O)CC1)=NNC(=O)c1cc2ccccc2cc1O | . | -4.4 | . | . | . | .
COc1ccc(CN=Cc2c(O)[nH]c3ccccc23)cc1 | -2.9 | 8.2 | -3.4 | 24.1 | 15.7 | -15.3
O=C(NNC(=S)NC(=O)c1ccccc1[N+](=O)[O-])c1ccccc1 | -1.2 | 6.9 | -5.7 | 3.8 | 3.9 | -1.6
c1ccc(CCNc2nc3ccccc3n3nnnc23)cc1 | -4.2 | -15.4 | -8.2 | 2.0 | -8.0 | -7.5
COc1ccccc1Nc1nc(-c2sc(NC(=O)c3ccco3)nc2C)cs1 | -3.1 | -3.1 | -2.8 | 78.9* | 5.4 | 8.1
CC(=O)Nc1cccc(C(C)=NNC(=O)c2ccc(CN3CCOCC3)cc2)c1 | . | 0.4 | . | . | . | .
COc1ccc2sc(-c3ccccc3OC)c(C#Cc3cncn3C)c2c1 | -6.0 | -15.9 | -7.5 | 47.9* | . | 14.7
Cc1cc(/C=C(\C#N)c2nc3ccccc3[nH]2)c(C)n1C | -1.5 | 25.5* | -6.9 | 55.0* | -10.7 | -4.5
Cc1cccc(N=C2C(=O)Nc3c(Cl)cccc32)c1 | -2.6 | 3.0 | -0.3 | 33.2 | 1.6 | -8.0
COc1ccc(NC(=O)/C=C/c2cccc(C(F)(F)F)c2)cn1 | 2.2 | 2.9 | -12.6 | -9.9 | -8.0 | 6.3
Cc1nc2ccccc2n1N=Cc1cccnc1 | . | 4.4 | . | . | . | .
O=C(Nc1ncc2c(n1)-c1ccccc1CC2)C1CC1 | -2.3 | 3.5 | -6.6 | 75.9* | 3.2 | 25.9
O=[N+]([O-])c1ccc(O)c(/C=N/n2cnc3ccccc32)c1 | 3.8 | . | -2.0 | 56.1* | -17.3 | -1.3
Cc1ccc(S(=O)(=O)N2CCCCC2)cc1NC(=O)CCCOc1ccccc1 | 14.4 | 5.5 | -1.2 | . | . | -14.6
CCn1c2ccccc2c2cc(N=C3SC(CC(=O)Nc4ccccc4OC)C(=O)N3CCOC)ccc21 (configuration not stated) | 8.1 | 4.9 | 0.7 | 62.3* | -1.3 | 6.0
O=c1c2[nH]c3ccc(F)cc3c2nc2n1CCS2 | 1.8 | -6.4 | -6.1 | 31.9 | 9.2 | 18.1
C=CCN(CC=C)C(=O)c1ccccc1NC(=O)c1ccccc1C | -5.0 | 3.2 | 0.0 | 56.0* | -8.5 | 1.3
SMILES | APOBEC3A inh | UCH37 inh | APOBEC3G inh | AHR activator | PolyA inhibitor | Arr AP2 block
COc1cc(C2C(C#N)=C(C)NC3=C2C(=O)c2ccccc23)cc(OC)c1OC (configuration not stated) | 3.3 | 4.5 | -56.8 | 112.7* | . | -3.5
CCn1c(SCC(=O)Nc2ccc3c(c2)OCO3)nnc1C1CC1 | -3.4 | 4.2 | -11.2 | 19.8 | 7.9 | -2.0
COc1cc(OC)cc(C(=O)NNC(=O)c2cc(=O)[nH]c3ccccc23)c1 | 0.8 | -21.8 | 0.2 | 3.2 | 0.5 | -10.5
COc1ccc(Br)c(C=NNC(=O)COc2ccc(-c3ccccc3)cc2)c1 | . | 2.2 | . | . | . | .
CC(C)(C)OC(=O)N1CCN(C(=O)c2ncn(Cc3ccccc3)c2C(=O)N2CCN(C(=O)OC(C)(C)C)CC2)CC1 | -0.9 | 29.0* | -9.3 | -2.0 | . | -7.2
Cc1nc(NC(=O)CC(C)C)sc1-c1csc(Nc2ccc(Cl)cc2Cl)n1 | -1.5 | -4.1 | -5.7 | 60.5* | 13.7 | 1.9
CCN1CCN(C(=O)c2cc3c(-c4ccc(Cl)cc4)nn(C)c3s2)CC1 | 0.9 | -18.6 | 0.1 | 63.5* | 2.8 | 6.1
Cc1cc(NN=Cc2ccc(O)cc2O)nc(-c2ccccc2O)n1 | . | -13.0 | . | . | . | .
Nc1ccc2c(c1)OCCOCCOCCOCCOCCO2 | 2.3 | 5.0 | -2.0 | -0.6 | 15.8 | 3.3
